{"source": "ChEMBL document CHEMBL4038303", "about": "“Simultaneous Drug Targeting of the Promoter MYC G-Quadruplex and BCL2 i-Motif in Diffuse Large B-Cell Lymphoma Delays Tumor Growth” (J Med Chem, 2017)", "key": {"Homo sapiens [1]": {"species": "Homo sapiens", "assay": "Binding affinity to BLC2 i-motif promoter DNA in BCL2 and MYC translocation-positive human VAL cells assessed as downregulation of BLC2 mRNA levels up to 3 uM after 24 hrs by qPCR method", "summary_of_the_method": "(§1)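 DLBCL lines grown in RPMI with 10% FBS (SUDHL4 15% FBS) and penicillin/streptomycin. Cells exposed for 24 h to rising concentrations up to 3 μM; DMSO as vehicle control. Total RNA isolated, target mRNA measured by TaqMan real-time qPCR, normalized to TBP and expressed relative to untreated cells; triplicate experiments, two-tailed t test.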"}, "Mus musculus [2]": {"system": "Mus musculus", "assay": "Reduction in Myc mRNA level in tumor of SCID mouse xenografted with human U2932 cells at 5 to 7.5 mg/kg, ip administered for 5 consecutive days cotreated with CPA and NSC-59276 by qPCR method", "assay_type": "functional, organism-based", "summary_of_the_method": "(§2)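 Tumors from U2932 xenograft SCID mice given ip treatment daily for 5 days were harvested. Total RNA was taken from the same tumor preparations used for protein lysates, and MYC or BCL2 mRNA was quantified by TaqMan qPCR normalized to TBP. Comparisons were made with diluent-treated mice or CPA-only mice.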"}, "Homo sapiens [3]": {"species": "Homo sapiens", "assay": "Binding affinity to c-myc G-quadruplex DNA in MYC translocation-positive and BCL2 amplification-positive human U2932 cells assessed as downregulation of MYC mRNA levels at 0.25 to 3 uM after 6 hrs by qPCR method"}, "U2932 [4]": {"system": "U2932", "assay": "Potentiation of CPA-induced antitumor activity against human U2932 cells xenografted in SCID mouse assessed as tumor growth inhibition at 7.5 mg/kg, ip for 5 days cotreated with 10 mg/kg NSC-59276 measured on day 9 post first treatment (reference value: 50%)", "assay_type": "functional", "summary_of_the_method": "(§3)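 U2932 DLBCL cells (10 × 10^6 in 100 μL sterile saline, viability >91%) injected subcutaneously into left flank of SCID mice (6−8 weeks, immunoglobulin ≤20 μg/mL). Mice pair-matched by tumor volume. Drugs given ip daily for 5 days, CPA 30 mg/kg; controls received all diluents. Tumor volume = a2 × b/2 (a smallest, b largest diameter); n = 5−8; Grubbs' test for outliers.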"}, "Homo sapiens [5]": {"species": "Homo sapiens", "assay": "Binding affinity to c-myc G-quadruplex DNA in BCL2 translocation-positive human SUDHL4 cells assessed as downregulation of MYC mRNA levels after 24 hrs by qPCR method", "summary_of_the_method": "as §1"}, "Mus musculus [6]": {"system": "Mus musculus", "assay": "Toxicity in scid mouse xenografted with human U2932 cells assessed as change in body weight at 5 to 7.5 mg/kg, ip administered for 5 consecutive days in presence of CPA", "assay_type": "organism-based", "settings": "in vivo", "summary_of_the_method": "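In the follow-up U2932 subcutaneous xenograft study in SCID mice (pair-matched by tumor volume, n = 5−8), compound at 5 or 7.5 mg/kg was given ip daily for 5 days with 30 mg/kg cyclophosphamide and 10 mg/kg BCL2 i-motif ligand. Diluent was given in place of any absent agent. Body weight and survival were followed.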"}, "Mus musculus [7]": {"system": "Mus musculus", "assay": "Toxicity in scid mouse xenografted with human U2932 cells assessed as change in body weight at 5 mg/kg, ip administered for 5 consecutive days cotreated with NSC-59276 and CPA", "assay_type": "organism-based", "settings": "in vivo", "summary_of_the_method": "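SCID mice (6−8 weeks, female or male, serum immunoglobulin ≤20 μg/mL by ELISA) implanted subcutaneously in left flank with 10 × 10^6 U2932 cells in 100 μL saline; pair-matched by tumor volume; dosed ip daily for 5 days; controls received all compound diluents; tumor volume a2 × b/2; outliers by Grubbs' test; two-tailed t test with Šidák–Bonferroni correction.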"}, "Homo sapiens [8]": {"species": "Homo sapiens", "assay": "Binding affinity to c-myc G-quadruplex DNA in MYC translocation-positive and BCL2 amplification-positive human U2932 cells assessed as downregulation of MYC mRNA levels after 24 hrs by qPCR method", "summary_of_the_method": "as §1"}, "Mus musculus [9]": {"system": "Mus musculus", "assay": "Reduction in Myc mRNA level in SCID mouse xenografted with human U2932 cells at 10 mg/kg, ip administered for 5 consecutive days cotreated with CPA and NSC-59276 by qPCR method", "assay_type": "functional, organism-based", "summary_of_the_method": "as §2"}, "Homo sapiens [10]": {"species": "Homo sapiens", "assay": "Binding affinity to c-myc G-quadruplex DNA in BCL2 translocation-positive human SUDHL4 cells assessed as downregulation of MYC mRNA levels up to 3 uM after 24 hrs by qPCR method relative to control", "summary_of_the_method": "as §1"}, "Homo sapiens [11]": {"species": "Homo sapiens", "assay": "Stabilization of c-myc G-quadruplex DNA in MYC translocation-positive and BCL2 amplification-positive human U2932 cells assessed as potentiation of CPA-induced apoptosis by measuring increase in caspase-3 activity at 3 uM after 24 hrs in presence of NSC-59276 by AFC based fluorescence assay (reference value: 30%)"}, "Mus musculus [12]": {"system": "Mus musculus", "assay": "Reduction in Bcl2 mRNA level in SCID mouse xenografted with human U2932 cells at 10 mg/kg, ip administered for 5 consecutive days cotreated with CPA and NSC-59276 by qPCR method", "assay_type": "functional, organism-based", "summary_of_the_method": "as §2"}, "U2932 [13]": {"system": "U2932", "assay": "Potentiation of CPA-induced antitumor activity against human U2932 cells xenografted in SCID mouse assessed as tumor growth inhibition at 7.5 mg/kg, ip for 5 days cotreated with 10 mg/kg NSC-59276 measured on day 15 post first treatment (reference value: 44%)", "assay_type": "functional", "summary_of_the_method": "as §3"}, "U2932 [14]": {"system": "U2932", "assay": "Potentiation of CPA-induced antitumor activity against human U2932 cells xenografted in SCID mouse assessed as reduction in tumor burden at 2.5 mg/kg, ip administered for 5 consecutive days measured up to 10 days post first treatement", "assay_type": "functional, organism-based", "summary_of_the_method": "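SCID mice bearing subcutaneous left-flank U2932 xenografts (10 × 10^6 cells in saline), pair-matched by tumor volume. Test agent given ip daily for 5 days with 50 mg/kg CPA; diluent-treated and CPA-alone controls. Tumor volume estimated as a2 × b/2 from smallest and largest diameters. Grubbs' test for outliers; two-tailed Student's t test.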"}, "Homo sapiens [15]": {"species": "Homo sapiens", "assay": "Binding affinity to c-myc G-quadruplex DNA in BCL2 and MYC translocation-positive human VAL cells assessed as downregulation of MYC mRNA levels at 3 uM after 24 hrs by qPCR method", "summary_of_the_method": "as §1"}, "Homo sapiens [16]": {"species": "Homo sapiens", "assay": "Binding affinity to c-myc G-quadruplex DNA in human HT cells assessed as downregulation of MYC protein levels up to 3 uM after 24 hrs by Western blot analysis", "assay_type": "cell-based", "summary_of_the_method": "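Cell lines treated 24 h with compound up to 3 μM, with untreated and DMSO-treated controls. Lysates (20 μg total protein) probed by Western blot for BCL2 or MYC with antibodies at 1:1000; actin as loading control. Blots representative of triplicate experiments.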"}, "Mus musculus [17]": {"system": "Mus musculus", "assay": "Reduction in Bcl2 mRNA level in tumor of SCID mouse xenografted with human U2932 cells at 5 to 7.5 mg/kg, ip administered for 5 consecutive days cotreated with CPA and NSC-59276 by qPCR method", "assay_type": "functional, organism-based", "summary_of_the_method": "as §2"}, "U2932 [18]": {"system": "U2932", "assay": "Antitumor activity against human U2932 cells xenografted in SCID mouse assessed as reduction in tumor burden at 5 to 7.5 mg/kg, ip for 5 days cotreated with 10 mg/kg NSC-59276 measured on day 9 to 15 post first treatment", "assay_type": "functional, organism-based", "summary_of_the_method": "as §3"}, "Mus musculus [19]": {"system": "Mus musculus", "assay": "Effect on BCL2 mRNA level in SCID mouse xenografted with human U2932 cells at 2.5 to 5 mg/kg, ip administered for 5 consecutive days cotreated with CPA by qPCR method", "assay_type": "functional, organism-based", "summary_of_the_method": "as §2"}}, "note": "Calls of active or inactive are those of the source. No cut-off for these calls is given here.", "data": [{"smiles": "Cc1c2ccncc2c(C)c2c1[nH]c1ccc(OCCN(C)C)cc12.Cl.Cl", "values": [{"measurement": "Activity", "setting": "Homo sapiens [1]", "value": "inactive"}, {"measurement": "Activity", "setting": "Mus musculus [2]", "value": "Active"}, {"measurement": "Activity", "setting": "Homo sapiens [3]", "value": "Active"}, {"measurement": "TGI", "setting": "U2932 [4]", "value": 50, "unit": "%"}, {"measurement": "Activity", "setting": "Homo sapiens [5]", "value": "Dose-dependent effect"}, {"measurement": "Activity", "setting": "Mus musculus [6]", "value": "Non-Toxic"}, {"measurement": "Activity", "setting": "Mus musculus [7]", "value": "Non-Toxic"}, {"measurement": "Activity", "setting": "Homo sapiens [8]", "value": "Dose-dependent effect"}, {"measurement": "Activity", "setting": "Mus musculus [9]", "value": "Active"}, {"measurement": "Activity", "setting": "Homo sapiens [10]", "value": "< 90", "unit": "%"}, {"measurement": "Activity", "setting": "Homo sapiens [11]", "value": 100, "unit": "%"}, {"measurement": "Activity", "setting": "Mus musculus [12]", "value": "Active"}, {"measurement": "TGI", "setting": "U2932 [13]", "value": 37, "unit": "%"}, {"measurement": "Activity", "setting": "U2932 [14]", "value": "Active"}, {"measurement": "Activity", "setting": "Homo sapiens [15]", "value": "Active"}, {"measurement": "Activity", "setting": "Homo sapiens [16]", "value": "Active"}, {"measurement": "Activity", "setting": "Mus musculus [17]", "value": "Active"}, {"measurement": "Activity", "setting": "U2932 [18]", "value": "inactive"}, {"measurement": "Activity", "setting": "Mus musculus [19]", "value": "inactive"}]}]}
